From ChEMBL document CHEMBL4350961, “Discovery of Pyrrolo[3,2- d]pyrimidin-4-one Derivatives as a New Class of Potent and Cell-Active Inhibitors of P300/CBP-Associated Factor Bromodomain” (J Med Chem, 2019) come the findings set out here.

Calls of active or inactive are those of the source. The calls are words filed in the database; no cut-off is given here.

A short description of data set [1]: Half life in Sprague-Dawley rat at 10 mg/kg, po administered via gavage by LC-MS/MS analysis. The class given is ADME, organism-based. The settings on record: in vivo. An outline of the steps:
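Male Sprague-Dawley rats, 6–8 weeks old, given a single 10 mg/kg dose by oral gavage (vehicle 2.5% ethanol, 2.5% tween-80 in saline, pH 7.0). Serial jugular blood samples taken and centrifuged to plasma. Plasma protein-precipitated with acetonitrile containing internal standard, then analysed by LC-MS/MS. Noncompartmental fit gave T1/2.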

For data set [2], the species on record is Homo sapiens. The experiment in a line: Inhibition of recombinant human ARAF Y301D/ Y302D mutant (273 to end residues) at 10 uM using myelin basic protein as substrate measured after 40 mins in presence of [gamma33P]ATP by scintillation counting method.
Data set [3] deals with Cyclin-dependent kinase-like 1 (Homo sapiens) (UniProt Q00532). The experiment in a line: Inhibition of recombinant human CDKL1 (1 to 303 residues) at 10 uM using RRRFRPASPLRGP as substrate measured after 120 mins in presence of [gamma33P]ATP by scintillation counting method.
The target of data set [4] is Calcium/calmodulin-dependent protein kinase type 1D (Homo sapiens) (UniProt Q8IU85). As to the kind of experiment: Inhibition of recombinant full-length human CaMK1delta at 10 uM using calmodulin as substrate measured after 40 mins in presence of [gamma33P]ATP by scintillation counting method.
In data set [5] the target is Calcium/calmodulin-dependent protein kinase type 1G (Homo sapiens) (UniProt Q96NX5). The experiment in a line: Inhibition of human CaMK1gamma. An outline of the steps:
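Kinase panel of 422 kinases screened by Eurofins KinaseProfiler at a single test-compound concentration of 10 µM.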

The test system of data set [6] is Serine/threonine-protein kinase Chk2 (Homo sapiens), O96017 [R145W]. As to the kind of experiment: Inhibition of recombinant human CHK2 R145W mutant (5 to end residues) at 10 uM using KKKVSRSGLYRSPSMPENLNRPR as substrate measured after 40 mins in presence of [gamma33P]ATP by scintillation counting method.
Chain of Serine/threonine-protein kinase Chk2 (Homo sapiens), O96017 [R145W] (O96017 whole entry R145W, the tested form may be a part, canonical isoform): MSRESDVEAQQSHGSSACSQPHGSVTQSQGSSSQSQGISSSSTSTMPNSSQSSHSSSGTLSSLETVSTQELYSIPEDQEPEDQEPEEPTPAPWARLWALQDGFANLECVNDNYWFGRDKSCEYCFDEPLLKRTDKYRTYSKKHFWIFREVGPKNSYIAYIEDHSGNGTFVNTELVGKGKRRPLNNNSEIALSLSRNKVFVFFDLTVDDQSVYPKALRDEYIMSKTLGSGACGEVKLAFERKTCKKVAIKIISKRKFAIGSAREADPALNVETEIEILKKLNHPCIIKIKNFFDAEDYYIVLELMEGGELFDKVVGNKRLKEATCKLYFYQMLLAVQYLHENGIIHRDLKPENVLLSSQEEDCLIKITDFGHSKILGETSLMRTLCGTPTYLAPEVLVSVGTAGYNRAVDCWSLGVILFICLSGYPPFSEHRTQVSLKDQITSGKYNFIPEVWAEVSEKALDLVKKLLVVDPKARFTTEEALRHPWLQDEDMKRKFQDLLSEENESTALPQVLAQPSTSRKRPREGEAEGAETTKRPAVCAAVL
Data set [7] has as its system Casein kinase I isoform gamma-3 (Homo sapiens), Q9Y6M4 [UNDEFINED MUTATION]. As to the kind of experiment: Inhibition of recombinant human CK1gamma3 K91E/R174G/E302D mutant (1 to 330 residues) at 10 uM using KRRRALS(p)VASLPGL as substrate measured after 40 mins in presence of [gamma33P]ATP by scintillation counting method.
Data set [8] concerns Discoidin domain-containing receptor 2 (Homo sapiens), Q16832 [UNDEFINED MUTATION]. As to the kind of experiment: Inhibition of recombinant human DDR2 S642A mutant (467 to end residues) at 10 uM using KKSRGDYMTMQIG as substrate measured after 40 mins in presence of [gamma33P]ATP by scintillation counting method.
In data set [9] the target is Dual specificity tyrosine-phosphorylation-regulated kinase 2 (Homo sapiens) (UniProt Q92630). As to the kind of experiment: Inhibition of recombinant full-length human DYRK2 at 10 uM using casein as substrate measured after 40 mins in presence of [gamma33P]ATP by scintillation counting method.
For data set [10], the target named is Ephrin type-B receptor 4 (Homo sapiens) (UniProt P54760). As to the kind of experiment: Inhibition of recombinant human EphB4 (561 to end residues) at 10 uM using poly (Glu, Tyr) 4:1 as substrate measured after 40 mins in presence of [gamma33P]ATP by scintillation counting method.
Chain of Ephrin type-B receptor 4 (Homo sapiens) (P54760 whole entry): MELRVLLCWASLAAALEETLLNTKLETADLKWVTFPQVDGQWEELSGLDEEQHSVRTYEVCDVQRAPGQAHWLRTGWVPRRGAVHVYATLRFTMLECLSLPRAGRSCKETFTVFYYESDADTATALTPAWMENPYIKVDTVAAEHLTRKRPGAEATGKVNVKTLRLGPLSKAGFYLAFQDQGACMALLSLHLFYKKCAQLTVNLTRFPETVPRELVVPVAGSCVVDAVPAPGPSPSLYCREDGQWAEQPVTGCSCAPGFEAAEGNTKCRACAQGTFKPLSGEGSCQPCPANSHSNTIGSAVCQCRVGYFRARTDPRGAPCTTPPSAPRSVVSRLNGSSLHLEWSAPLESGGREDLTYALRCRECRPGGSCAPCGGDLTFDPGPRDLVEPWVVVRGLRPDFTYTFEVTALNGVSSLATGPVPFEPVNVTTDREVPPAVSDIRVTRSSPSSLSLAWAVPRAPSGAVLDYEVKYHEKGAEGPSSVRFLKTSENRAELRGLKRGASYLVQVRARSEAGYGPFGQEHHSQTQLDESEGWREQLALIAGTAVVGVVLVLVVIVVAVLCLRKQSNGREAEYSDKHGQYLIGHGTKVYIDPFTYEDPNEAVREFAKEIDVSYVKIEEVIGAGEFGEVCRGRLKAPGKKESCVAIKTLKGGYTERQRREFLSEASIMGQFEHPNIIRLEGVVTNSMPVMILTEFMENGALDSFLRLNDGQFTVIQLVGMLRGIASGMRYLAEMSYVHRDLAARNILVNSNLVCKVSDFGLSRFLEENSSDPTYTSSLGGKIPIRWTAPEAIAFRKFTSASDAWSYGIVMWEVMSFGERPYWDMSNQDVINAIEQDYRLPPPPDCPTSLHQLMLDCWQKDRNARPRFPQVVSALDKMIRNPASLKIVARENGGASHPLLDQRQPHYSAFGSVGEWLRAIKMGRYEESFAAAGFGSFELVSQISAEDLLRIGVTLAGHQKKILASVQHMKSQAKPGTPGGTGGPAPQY
Data set [11] concerns the target Tyrosine-protein kinase Fes/Fps (Homo sapiens) (UniProt P07332). As to the kind of experiment: Inhibition of recombinant human FES (2 to end residues) at 10 uM using poly(Glu, Tyr) 4:1 as substrate measured after 40 mins in presence of [gamma33P]ATP by scintillation counting method.
For data set [12], the target named is Fibroblast growth factor receptor 4 (Homo sapiens) (UniProt P22455). The experiment in a line: Inhibition of recombinant human FGFR4 (442 to 755 residues) at 10 uM using poly(Glu, Tyr) 4:1 as substrate measured after 40 mins in presence of [gamma33P]ATP by scintillation counting method.
Data set [13] is filed under the species Homo sapiens. The experiment in a line: Inhibition of recombinant human Flt4 V1128L/H1146R mutant (800 to end residues) at 10 uM using GGEEEEYFELVKKKK as substrate measured after 40 mins in presence of [gamma33P]ATP by scintillation counting method.
Data set [14] deals with G protein-coupled receptor kinase 6 (Homo sapiens) (UniProt P43250). As to the kind of experiment: Inhibition of recombinant full-length human GRK6 at 10 uM using casein as substrate measured after 40 mins in presence of [gamma33P]ATP by scintillation counting method.
Chain of G protein-coupled receptor kinase 6 (Homo sapiens) (P43250 whole entry, looked up): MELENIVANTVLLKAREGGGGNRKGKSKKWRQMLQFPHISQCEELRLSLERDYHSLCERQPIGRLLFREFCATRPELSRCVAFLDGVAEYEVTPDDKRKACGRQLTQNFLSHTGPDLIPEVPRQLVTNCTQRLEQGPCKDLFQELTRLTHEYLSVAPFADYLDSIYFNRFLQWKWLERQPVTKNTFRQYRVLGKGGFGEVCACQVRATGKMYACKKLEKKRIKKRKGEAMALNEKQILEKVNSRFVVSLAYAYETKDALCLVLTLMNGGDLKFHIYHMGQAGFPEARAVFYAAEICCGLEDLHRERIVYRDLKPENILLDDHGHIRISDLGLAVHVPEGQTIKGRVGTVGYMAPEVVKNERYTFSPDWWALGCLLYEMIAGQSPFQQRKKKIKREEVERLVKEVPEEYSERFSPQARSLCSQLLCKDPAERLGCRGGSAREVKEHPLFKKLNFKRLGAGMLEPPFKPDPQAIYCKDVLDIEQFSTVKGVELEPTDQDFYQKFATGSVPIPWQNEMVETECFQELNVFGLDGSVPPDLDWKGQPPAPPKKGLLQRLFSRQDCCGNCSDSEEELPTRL
Data set [15] has as its target Inhibitor of nuclear factor kappa-B kinase subunit beta (Homo sapiens) (UniProt O14920). The experiment in a line: Inhibition of recombinant full-length human IKKbeta at 10 uM using peptide substrate measured after 40 mins in presence of [gamma33P]ATP by scintillation counting method.
Data set [16] has as its target Mitogen-activated protein kinase kinase kinase kinase 3 (Homo sapiens) (UniProt Q8IVH8). As to the kind of experiment: Inhibition of recombinant human MAP4K3 (1 to 291 residues) at 10 uM using RLGRDKYKTLRQIRQ as substrate measured after 40 mins in presence of [gamma33P]ATP by scintillation counting method.
Data set [17] has as its target MAP/microtubule affinity-regulating kinase 3 (Homo sapiens) (UniProt P27448). As to the kind of experiment: Inhibition of recombinant full-length human MARK3 at 10 uM using KKKVSRSGLYRSPSMPENLNRPR as substrate measured after 40 mins in presence of [gamma33P]ATP by scintillation counting method.
Data set [18] deals with Serine/threonine-protein kinase 26 (Homo sapiens) (UniProt Q9P289). The experiment in a line: Inhibition of recombinant human MST4 (4 to 304 residues) at 10 uM using RLGRDKYKTLRQIRQ as substrate measured after 40 mins in presence of [gamma33P]ATP by scintillation counting method.
Chain of Serine/threonine-protein kinase 26 (Homo sapiens) (Q9P289 2-416 limits assumed): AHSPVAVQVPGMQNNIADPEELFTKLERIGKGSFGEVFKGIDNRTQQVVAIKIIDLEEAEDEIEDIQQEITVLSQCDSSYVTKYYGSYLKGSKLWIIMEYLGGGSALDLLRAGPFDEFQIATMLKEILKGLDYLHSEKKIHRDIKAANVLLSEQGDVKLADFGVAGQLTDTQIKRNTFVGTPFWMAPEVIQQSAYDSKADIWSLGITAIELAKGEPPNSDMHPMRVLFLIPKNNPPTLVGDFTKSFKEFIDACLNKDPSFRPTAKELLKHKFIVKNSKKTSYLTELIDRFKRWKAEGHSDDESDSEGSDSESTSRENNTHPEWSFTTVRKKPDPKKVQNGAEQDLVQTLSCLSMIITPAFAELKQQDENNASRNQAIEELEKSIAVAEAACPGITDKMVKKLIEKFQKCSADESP
The target of data set [19] is FKBP12A/mTOR (Homo sapiens) (UniProt P62942+P42345). The experiment in a line: Inhibition of recombinant full-length human mTOR/FKBP12 at 10 uM measured after 40 mins in presence of [gamma33P]ATP by scintillation counting method. The class given is protein-complex assay.
The target in data set [20] is Protein kinase C beta type (Homo sapiens) (UniProt P05771). As to the kind of experiment: Inhibition of recombinant human PKCbeta2 (2 to end residues) at 10 uM using histone H1 as substrate measured after 40 mins in presence of [gamma33P]ATP by scintillation counting method.
Data set [21] deals with Serine/threonine-protein kinase TAO2 (Homo sapiens) (UniProt Q9UL54). The experiment in a line: Inhibition of human TAO2 (1 to 320 residues) using myelin basic protein as substrate measured after 40 mins in presence of [gamma33P]ATP by scintillation counting method.
Chain of Serine/threonine-protein kinase TAO2 (Homo sapiens) (Q9UL54 whole entry, the tested form may be a part): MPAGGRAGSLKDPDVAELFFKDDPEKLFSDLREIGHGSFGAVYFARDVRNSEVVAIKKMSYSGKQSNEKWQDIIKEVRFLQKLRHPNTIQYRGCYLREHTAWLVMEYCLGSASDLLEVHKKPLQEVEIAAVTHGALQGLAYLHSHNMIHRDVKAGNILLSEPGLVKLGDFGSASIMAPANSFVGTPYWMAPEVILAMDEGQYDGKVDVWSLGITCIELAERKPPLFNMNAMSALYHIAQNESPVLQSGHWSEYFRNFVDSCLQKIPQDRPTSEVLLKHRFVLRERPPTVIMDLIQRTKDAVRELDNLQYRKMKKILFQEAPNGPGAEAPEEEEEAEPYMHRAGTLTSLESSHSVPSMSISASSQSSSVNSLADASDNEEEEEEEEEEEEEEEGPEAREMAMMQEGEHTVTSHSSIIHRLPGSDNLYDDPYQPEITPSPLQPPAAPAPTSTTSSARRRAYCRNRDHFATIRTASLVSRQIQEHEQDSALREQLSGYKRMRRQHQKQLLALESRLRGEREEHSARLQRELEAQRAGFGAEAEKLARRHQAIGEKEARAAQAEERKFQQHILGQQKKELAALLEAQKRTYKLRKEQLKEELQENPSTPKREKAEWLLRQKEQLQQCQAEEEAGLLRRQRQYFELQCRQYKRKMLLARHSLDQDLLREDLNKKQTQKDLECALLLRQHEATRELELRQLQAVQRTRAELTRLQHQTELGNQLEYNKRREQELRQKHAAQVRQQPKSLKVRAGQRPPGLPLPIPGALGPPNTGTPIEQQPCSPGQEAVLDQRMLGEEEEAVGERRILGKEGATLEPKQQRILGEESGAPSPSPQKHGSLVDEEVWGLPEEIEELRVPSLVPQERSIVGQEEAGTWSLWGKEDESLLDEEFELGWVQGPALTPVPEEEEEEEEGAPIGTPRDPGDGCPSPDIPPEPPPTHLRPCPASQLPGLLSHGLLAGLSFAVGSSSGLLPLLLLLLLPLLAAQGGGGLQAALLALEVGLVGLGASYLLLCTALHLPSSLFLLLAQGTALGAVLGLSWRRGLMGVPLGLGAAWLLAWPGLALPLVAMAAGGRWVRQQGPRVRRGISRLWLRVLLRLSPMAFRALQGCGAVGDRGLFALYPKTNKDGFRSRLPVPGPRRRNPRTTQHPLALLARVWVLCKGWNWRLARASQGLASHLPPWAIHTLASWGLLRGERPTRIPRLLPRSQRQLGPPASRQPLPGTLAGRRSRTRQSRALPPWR
Data set [22] has as its target PI3-kinase p110-alpha/p85-alpha (Homo sapiens) (UniProt P27986+P42336). As to the kind of experiment: Inhibition of recombinant full-length human PI3K p110alpha/p85alpha at 10 uM using phosphatidylinositol-4, 5-bisphosphate as substrate measured after 40 mins by fluorescence assay. The class given is protein-complex assay.
Data set [23] deals with Casein kinase II subunit alpha' (CK2alpha2, Homo sapiens) (UniProt P19784). As to the kind of experiment: Inhibition of recombinant full length human CK2alpha2 at 10 uM using RRRDDDSDDD as substrate measured after 40 mins in presence of [gamma33P]ATP by scintillation counting method.
Chain of Casein kinase II subunit alpha' (CK2alpha2, Homo sapiens) (P19784 whole entry, looked up): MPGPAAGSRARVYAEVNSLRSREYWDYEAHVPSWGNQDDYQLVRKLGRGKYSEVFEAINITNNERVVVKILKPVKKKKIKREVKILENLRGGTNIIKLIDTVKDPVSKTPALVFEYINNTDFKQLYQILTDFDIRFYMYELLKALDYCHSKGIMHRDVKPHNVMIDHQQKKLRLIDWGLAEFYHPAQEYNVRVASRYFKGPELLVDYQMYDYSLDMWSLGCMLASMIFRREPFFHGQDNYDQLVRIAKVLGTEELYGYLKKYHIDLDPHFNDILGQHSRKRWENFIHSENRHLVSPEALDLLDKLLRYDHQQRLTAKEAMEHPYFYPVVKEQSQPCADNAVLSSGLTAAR

Chain of Calcium/calmodulin-dependent protein kinase type 1G (Homo sapiens) (Q96NX5 whole entry): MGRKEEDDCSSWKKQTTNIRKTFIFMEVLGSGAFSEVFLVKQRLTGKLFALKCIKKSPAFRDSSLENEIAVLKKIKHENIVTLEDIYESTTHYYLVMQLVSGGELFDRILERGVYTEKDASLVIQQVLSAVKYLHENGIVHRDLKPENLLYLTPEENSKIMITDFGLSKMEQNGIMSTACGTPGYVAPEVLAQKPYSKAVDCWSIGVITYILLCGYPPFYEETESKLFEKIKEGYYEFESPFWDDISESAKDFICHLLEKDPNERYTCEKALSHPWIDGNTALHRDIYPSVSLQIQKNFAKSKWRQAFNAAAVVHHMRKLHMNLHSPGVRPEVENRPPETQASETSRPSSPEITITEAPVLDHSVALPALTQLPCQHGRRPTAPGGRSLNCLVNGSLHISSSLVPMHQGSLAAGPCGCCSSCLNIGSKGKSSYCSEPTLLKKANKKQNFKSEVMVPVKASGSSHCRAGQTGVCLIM
Chain of Casein kinase I isoform gamma-3 (Homo sapiens), Q9Y6M4 [UNDEFINED MUTATION] (Q9Y6M4 whole entry, looked up, stated change not applied, the tested form may be a part, canonical isoform): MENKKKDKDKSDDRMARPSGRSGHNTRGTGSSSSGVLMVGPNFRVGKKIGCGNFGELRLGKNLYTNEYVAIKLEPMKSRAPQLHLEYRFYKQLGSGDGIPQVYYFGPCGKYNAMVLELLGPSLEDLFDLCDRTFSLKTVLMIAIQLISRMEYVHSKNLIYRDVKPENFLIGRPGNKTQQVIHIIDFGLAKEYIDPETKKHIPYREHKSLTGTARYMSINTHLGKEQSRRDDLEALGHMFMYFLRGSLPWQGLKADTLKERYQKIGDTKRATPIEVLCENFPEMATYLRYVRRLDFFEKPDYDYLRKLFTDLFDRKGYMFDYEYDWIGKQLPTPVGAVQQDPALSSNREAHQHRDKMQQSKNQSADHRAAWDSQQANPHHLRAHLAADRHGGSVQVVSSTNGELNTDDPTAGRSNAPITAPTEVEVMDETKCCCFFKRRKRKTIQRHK

Usually half-life stands for the time in which the quantity being followed falls by half. Read a high half-life as slow loss. For the molecule `CN1C[C@H](Nc2nc3cc[nH]c3c(=O)n2C)C[C@H](c2ccc3c(c2)OCCO3)C1`, the half-life in [1] is 1.51 h. In addition, the inhibition entry (in the data set listed under Homo sapiens [2]; in [3]; in [4]; in data set [5]; in [6]; in data set [7]) was “inactive” each time. Also, the inhibition entry (in data set [8]; in [9]; in data set [10]; in data set [11]; in [12]; in the data set filed under Homo sapiens [13]) was “inactive” throughout. Also, the inhibition entry in data set [14], in data set [15], in [16], in [17], in [18] and in data set [19] was “inactive” each time. Moreover, the inhibition result in data set [20], in data set [21], in data set [22] and in data set [23] was “inactive” throughout.
